Measurements from different studies.
Compare with care: the assays were run in different laboratories.
Observed: cell growth or viability

| SMILES | cell line | test | conditions | measurement | value |
| --- | --- | --- | --- | --- | --- |
| O=C(NO)c1ccc(CNc2nc3cccc(-c4ccc5c(c4)OCO5)n3n2)cc1 | KM12 | SRB | – | GI50 | 560 nM |
| CC1(C)CCC(CN2CCN(c3ccc(C(=O)NS(=O)(=O)c4ccc(NCC5CCOCC5)c([N+](=O)[O-])c4)c(Oc4cnc5[nH]ccc5c4)c3)CC2)=C(c2ccc(Cl)cc2)C1 | OCI-Ly10 | ATP luminescence | 48 h | IC50 | 19 nM |
| Cc1c(C(=O)O)ccc2c3n(nc12)[C@@H]1[C@H](C3)N(CC2CC2)[C@@]2(C(=O)Nc3cc(Cl)ccc32)[C@H]1c1cccc(Cl)c1F | UACC-812 | resazurin | – | GI50 | 27 nM |
| CO[C@]12C[C@@H](COC(=O)c3cncc(Br)c3)CN(C)[C@@H]1Cc1cn(C)c3cccc2c13 | SUNE1 | MTT | 48 h | IC50 | 12200 nM |
| CC(C)c1ccccc1[C@@H]1CCCN1C1CC2(CCN(c3ccc(C(=O)NS(=O)(=O)c4ccc(NC[C@H]5CC[C@](C)(O)CC5)c([N+](=O)[O-])c4)c(Oc4cnc5[nH]ccc5c4)c3)CC2)C1 | OCI-Ly10 | ATP luminescence | 48 h | IC50 | 2.6 nM |
| C=CC(=O)NC1CCN(c2ncc3ncnc(Nc4ccc(Oc5ccc6c(c5)ncn6C)c(C)c4)c3n2)CC1 | Daoy | – | – | EC50 | 74.4 nM |
| COc1cc2nc(N3CCN(C(=O)c4ccco4)CC3)nc(N)c2cc1OC | SUNE1 | MTT | 48 h | IC50 | 27400 nM |
| O=C(Nc1cnn2ccc(N3CCC[C@@H]3c3cc(F)ccc3F)nc12)N1CC[C@H](O)C1 | KM12 | ATP luminescence | 72 h | IC50 | 10 nM |
